From article PMC4428392 (Anti-Cancer Agents in Medicinal Chemistry, 2014)
“And” between values parts separate entries of the source, which are not always exact repeats. Equal values may be shown once. Read-outs that look alike come from different tables or passages of the source.

How the values were obtained:
MCF-7 = test: MTT cytotoxicity assay in normoxia and hypoxia, MCF-7; assay type: cell-based, Human
Procedure, shortened: (§1)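 MCF-7 and HCT-116 were grown in DMEM; NCI-H460 in RPMI 1640 plus 10 mM HEPES; all media had 10% FBS, pyruvate and 1.5 g/L bicarbonate. Cells were seeded at 20000/well and grown 24 h at 20% O2, 5% CO2, 37 °C. Serial compound concentrations were then given for 24 h in normoxia, or for 6 h hypoxia (3% O2) followed by 18 h normoxia. MTT was read at 545 nm. IC50 came from linear regression of % inhibition versus log concentration, and HCR = IC50 normoxia/IC50 hypoxia.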

NCI-H460 = test: MTT cytotoxicity assay in normoxia and hypoxia, NCI-H460; assay type: cell-based, Human; details: for IC50: Homo sapiens
Procedure, shortened: as §1

HCT-116 = test: MTT cytotoxicity assay in normoxia and hypoxia, HCT-116; assay type: cell-based, Human; details: for HCR = hypoxic cytotoxicity ratio IC50 (aerobic)/IC50 (hypoxic): HCT-116; for IC50: Homo sapiens
Procedure, shortened: as §1

HCT-116 cells [1] = test: Cell cycle assay by flow cytometry; assay type: cell-based, Human; details: 24 h
HCT-116 cells [2] = test: ROS analysis by flow cytometry; assay type: cell-based, Human
Procedure, shortened: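 HCT-116 cells were treated with test compound at 15 or 30 µM in normoxia or hypoxia (24 h per methods; legend states 18 h). They were stained with CM-H2DCFDA for 45 min, collected, and analysed on a FACSCalibur flow cytometer. Fluorescence was normalised to solvent control; mean ± SEM, n=3.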

[3] = system: caspase 3/7 in HCT-116 cells; test: Caspase 3/7 activity; assay type: cell-based, Human; details: 30 µM, 24 h; for level of active caspase 3/7: HCT-116, hypoxia, solvent control 7%; for effect on level of active caspase 3/7: HCT-116, normoxia
Procedure, shortened: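 HCT-116 cells were exposed to test compound at 30 µM for 24 h in normoxia or hypoxia. Cells were harvested, washed in PBS, centrifuged (350 g, 5 min) and stained with a FAM-FLICA caspase-3/7 inhibitor kit. Active caspase 3/7 was measured by flow cytometry. Data are mean ± SEM, n=3, compared with solvent control by one-way ANOVA with Tukey post hoc test.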

γ-H2AX in HCT-116 cells = test: Level of γ-H2AX by flow cytometry; assay type: cell-based, Human; details: 30 µM, 24 h; for expression of γ-H2AX: HCT-116, hypoxia, solvent control 4%; for effect on expression of γ-H2AX: HCT-116, normoxia
[4] = system: cleaved PARP in HCT-116 cells; test: Level of cleaved PARP by flow cytometry; assay type: cell-based, Human; details: HCT-116, hypoxia, 30 µM, 24 h
[5] = system: γ-H2AX and cleaved PARP in HCT-116 cells; test: Dual-parameter γ-H2AX and cleaved PARP flow cytometry; assay type: cell-based, Human; details: 30 µM, 24 h
[6] = system: co-cultured HUVECs and fibroblasts; test: In vitro tube formation test; assay type: cell-based, Human; details: 2 μM, 11 days
Procedure, shortened: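 HUVECs were co-cultured with fibroblasts for 11 days in basal medium, solvent-control medium (0.2% DMSO), or solvent medium with test compound at 2 or 20 μM. Medium ± compound was renewed every 3 days, and suramin served as the kit positive control. HUVECs were stained with anti-CD31, and tube area, length, joints and paths were measured by image analyzer over 5 fields. Quadruplicate wells; mean ± SEM, n=4.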

[7] = Partition coefficient octanol/aqueous buffer pH 7.4 by HPLC; assay type: physicochemical; details: octanol/phosphate buffer pH 7.4, HPLC
Procedure, shortened: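 Octanol/phosphate buffer (pH 7.4) distribution was determined by HPLC at the compound retention time. Conditions: RP-18E column (4.6 × 150 mm, 5 µm) at 25 °C; isocratic water:acetonitrile 70:30 with 0.7% acetic acid at 0.5 mL/min; UV detection at 285 nm. Samples were dissolved in DMSO or methanol.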

[8] = NCI-H460, 24 h, read-out: Cytotoxicity (IC50) NCI-H460 N
[9] = NCI-H460, read-out: Cytotoxicity (IC50) NCI-H460 H
[10] = HCT-116, 24 h, read-out: Cytotoxicity (IC50) HCT-116 N
[11] = HCT-116, read-out: Cytotoxicity (IC50) HCT-116 H

Compound: [O-][n+]1nc(NCCNc2n[n+]([O-])c3ccccc3[n+]2[O-])nc2ccccc21 [Compound 9a, 3-(2-(1-Oxido-1,2,4-benzotriazin-3-yl)aminoethylamino)-1,2,4-benzotriazine-1,4-dioxide]
- HCR = IC50 (aerobic)/IC50 (hypoxia) (MCF-7): > 6.0
- IC50 (NCI-H460; [8]): 43.7 ± 12.5 µM
- IC50 (NCI-H460; [9]): 17.5 ± 4.3 µM
- HCR = IC50 (aerobic)/IC50 (hypoxia) (NCI-H460; NCI-H460): 2.5
- HCR = hypoxic cytotoxicity ratio IC50 (aerobic)/IC50 (hypoxic) (HCT-116): 3.7
- IC50 (HCT-116; [10]): 66.3 ± 16.5 µM
- IC50 (HCT-116; [11]): 18.1 ± 2.6 µM
- G1 (%) (HCT-116 cells [1]; HCT-116, hypoxia, 15 µM): 26.2±3.7%
- G2/M (%) (HCT-116 cells [1]; HCT-116, hypoxia, 15 µM): 31.4% and 31.4±3.2%
- S (%) (HCT-116 cells [1]; HCT-116, hypoxia, 15 µM): 27.3±4.4%
- Sub-G1 (%) (HCT-116 cells [1]; HCT-116, hypoxia, 15 µM): 13.1% and 13.1±1.7%
- G1 (%) (HCT-116 cells [1]; HCT-116, hypoxia, 30 µM): 33.3±2.4%
- G2/M (%) (HCT-116 cells [1]; HCT-116, hypoxia, 30 µM): 16.7% and 16.7±2.5%
- S (%) (HCT-116 cells [1]; HCT-116, hypoxia, 30 µM): 25.8±3.8%
- Sub-G1 (%) (HCT-116 cells [1]; HCT-116, hypoxia, 30 µM): 24.3% and 24.3±2.8%
- G1 (%) (HCT-116 cells [1]; HCT-116, normoxia, 15 µM): 30.9±2.3%
- G2/M (%) (HCT-116 cells [1]; HCT-116, normoxia, 15 µM): 51.0% and 51.0±4.2%
- S (%) (HCT-116 cells [1]; HCT-116, normoxia, 15 µM): 15.0±5.5%
- Sub-G1 (%) (HCT-116 cells [1]; HCT-116, normoxia, 15 µM): 2.7±0.7%
- G1 (%) (HCT-116 cells [1]; HCT-116, normoxia, 30 µM): 24.3±4.1%
- G2/M (%) (HCT-116 cells [1]; HCT-116, normoxia, 30 µM): 58.3% and 58.3±2.8%
- S (%) (HCT-116 cells [1]; HCT-116, normoxia, 30 µM): 12.9±5.2%
- Sub-G1 (%) (HCT-116 cells [1]; HCT-116, normoxia, 30 µM): 3.8% and 3.8±1.7%
- increase of ROS relative to control medium (HCT-116 cells [2]; HCT-116, hypoxia, 15 µM): 46 fold
- increase of ROS relative to control medium (HCT-116 cells [2]; HCT-116, hypoxia, 30 µM): 60 fold
- increase of ROS relative to control medium (HCT-116 cells [2]; HCT-116, normoxia, 15 µM): 3.4 fold
- increase of ROS relative to control medium (HCT-116 cells [2]; HCT-116, normoxia, 30 µM): 5.8 fold
- level of active caspase 3/7 [3]: ~55%
- effect on level of active caspase 3/7 [3]: no apparent effect
- expression of γ-H2AX (γ-H2AX in HCT-116 cells): around 30%
- effect on expression of γ-H2AX (γ-H2AX in HCT-116 cells): no significant effect
- cleaved PARP [4]: ~45%
- cells expressing both γ-H2AX and cleaved PARP (upper right quadrant) ([5]; HCT-116, hypoxia): approximately 11%
- cells expressing both γ-H2AX and cleaved PARP (upper right quadrant) ([5]; HCT-116, normoxia): 0.1%
- reduction of areas, lengths, paths and joints of tube formation [6]: 70-80%

Compound: Nc1n[n+]([O-])c2ccccc2[n+]1[O-] [TPZ, 3-amino-1,2,4-benzotriazine-1,4-dioxide, reference compound]
- HCR = IC50 (aerobic)/IC50 (hypoxia) (MCF-7): 6.3
- IC50 (NCI-H460; [8]): 85 ± 9.7 µM
- IC50 (NCI-H460; [9]): 32.9 ± 2.1 µM
- HCR = hypoxic cytotoxicity ratio IC50 (aerobic)/IC50 (hypoxic) (HCT-116): 2.6
- IC50 (HCT-116; [10]): 89.1 ± 14.5 µM
- IC50 (HCT-116; [11]): 34.8 ± 8.3 µM
- IC50 (HCT-116; HCT-116, read-out: Cytotoxicity (IC50), cell kill under hypoxia): 34.8 µM
- Log P7.4 [7]: -0.42
- G1 (%) (HCT-116 cells [1]; HCT-116, hypoxia, 15 µM): 22.5±9.4%
- G2/M (%) (HCT-116 cells [1]; HCT-116, hypoxia, 15 µM): 35.2% and 35.2±4.9%
- S (%) (HCT-116 cells [1]; HCT-116, hypoxia, 15 µM): 34.7±6.0%
- Sub-G1 (%) (HCT-116 cells [1]; HCT-116, hypoxia, 15 µM): 7.3% and 7.3±2.7%
- G1 (%) (HCT-116 cells [1]; HCT-116, hypoxia, 30 µM): 26.3±5.5%
- G2/M (%) (HCT-116 cells [1]; HCT-116, hypoxia, 30 µM): 27.3% and 27.3±1.3%
- S (%) (HCT-116 cells [1]; HCT-116, hypoxia, 30 µM): 29.6±4.7%
- Sub-G1 (%) (HCT-116 cells [1]; HCT-116, hypoxia, 30 µM): 16.5% and 16.5±1.2%
- G1 (%) (HCT-116 cells [1]; HCT-116, normoxia, 15 µM): 41.9±1.7%
- G2/M (%) (HCT-116 cells [1]; HCT-116, normoxia, 15 µM): 33.1% and 33.1±3.7%
- S (%) (HCT-116 cells [1]; HCT-116, normoxia, 15 µM): 21.9±2.4%
- G1 (%) (HCT-116 cells [1]; HCT-116, normoxia, 30 µM): 35.3% and 35.3±1.4%
- G2/M (%) (HCT-116 cells [1]; HCT-116, normoxia, 30 µM): 39.1% and 39.1±4.0%
- S (%) (HCT-116 cells [1]; HCT-116, normoxia, 30 µM): 22.1±2.9%
- Sub-G1 (%) (HCT-116 cells [1]; HCT-116, normoxia, 30 µM): 3.2±0.5%
- increase of ROS relative to control medium (HCT-116 cells [2]; HCT-116, hypoxia, 15 µM): 6 fold
- increase of ROS relative to control medium (HCT-116 cells [2]; HCT-116, hypoxia, 30 µM): 10.5 fold
- increase of ROS relative to control medium (HCT-116 cells [2]; HCT-116, normoxia, 15 µM): 1.5 fold
- increase of ROS relative to control medium (HCT-116 cells [2]; HCT-116, normoxia, 30 µM): 2 fold
- level of active caspase 3/7 [3]: about 41%
- effect on level of active caspase 3/7 [3]: no apparent effect
- expression of γ-H2AX (γ-H2AX in HCT-116 cells): around 30%
- effect on expression of γ-H2AX (γ-H2AX in HCT-116 cells): no significant effect
- cleaved PARP [4]: approximately 10%
- cells expressing both γ-H2AX and cleaved PARP (upper right quadrant) ([5]; HCT-116, hypoxia): 1.9%
- cells expressing both γ-H2AX and cleaved PARP (upper right quadrant) ([5]; HCT-116, normoxia): 0.1%
